Source: ChEMBL document CHEMBL2321682, “Synthesis and Anti-inflammatory Evaluation of Novel Benzimidazole and Imidazopyridine Derivatives” (ACS Med Chem Lett, 2013)

Experiments:
RAW264.7 [1] = assay: Inhibition of LPS-induced TNF-alpha secretion in mouse RAW264.7 cells at 10 uM pretreated for 2 hrs prior to LPS addition measured after 22 hrs by ELISA; assay type: functional
Summary of the method: (§1)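 RAW 264.7 macrophages seeded at 4.0 × 10^5/plate overnight (37 °C, 5% CO2), pretreated 2 h with 10 μM compound (omeprazole as comparator), then LPS 0.5 μg/mL for 22 h. TNF-α and IL-6 in medium measured by ELISA, normalized to total cellular protein.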

RAW264.7 [2] = assay: Inhibition of LPS-induced IL-6 secretion in mouse RAW264.7 cells pretreated for 2 hrs prior to LPS addition measured after 22 hrs by ELISA; assay type: functional, cell-based
Summary of the method: (§2)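 Dose–response for IC50. RAW264.7 cells were seeded at 1.2 × 10^6/plate overnight at 37 °C, 5% CO2. They were pretreated 2 h with 1.0, 5.0 or 10 μM compound, then given LPS 0.5 μg/mL for 22 h. Medium TNF-α or IL-6 was quantified by ELISA and normalized to total protein.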

[3] = Cytotoxicity against human HL7702 cells assessed as inhibition of cell viability at 20 uM after 24 to 72 hrs by MTT assay; assay type: cell-based; conditions: l02, 20 µM
Summary of the method: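 Human normal liver HL-7702 cells exposed to 20 μM compound for 24, 48 and 72 h; viability read by MTT.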

RAW264.7 [4] = assay: Inhibition of LPS-induced IL-6 secretion in mouse RAW264.7 cells at 10 uM pretreated for 2 hrs prior to LPS addition measured after 22 hrs by ELISA; assay type: functional; summary of the method: as §1
RAW264.7 [5] = assay: Inhibition of LPS-induced TNF-alpha secretion in mouse RAW264.7 cells pretreated for 2 hrs prior to LPS addition measured after 22 hrs by ELISA; assay type: functional, cell-based; summary of the method: as §2
Mus musculus [6] = assay: Antiinflammatory activity against LPS-induced C57BL/6 mouse sepsis model assessed as increase in survival rate at 15 mg/kg, iv administered 15 mins after LPS injection measured for 7 days; assay type: functional
Summary of the method: (§3)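 Mice received LPS 20 mg/kg iv. Test agent was given iv as its HCl salt at 15 mg/kg, either 15 min after LPS (line 1, therapeutic) or 15 min before LPS (line 2, preventive). Survival and body weight were recorded daily for 7 days. Data pool two experiments, n = 12 per group, compared with the LPS-alone group.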

Mus musculus [7] = assay: Antiinflammatory activity against LPS-induced C57BL/6 mouse sepsis model assessed as increase in survival rate at 15 mg/kg, iv administered 15 mins prior to LPS injection measured for 7 days; assay type: functional; summary of the method: as §3

CCN(CC)CCn1c(-c2ccccc2OC)nc2cc(Cl)ccc21
inhibition at 10 µM (RAW264.7 [1]): 50%

COc1ccccc1-c1nc2ccc(N3CCN(C)CC3)nc2[nH]1
inhibition at 10 µM (RAW264.7 [1]): 50%

CCCn1c(-c2c[nH]c3ncccc23)nc2ccc(N3CCN(C)CC3)nc21 [listing 1 of 2 here]
IC50 (RAW264.7 [2]): 1.62 µM | Activity [3]: Non-toxic | inhibition at 10 µM (RAW264.7 [4]): > 50% | IC50 (RAW264.7 [5]): 4.79 µM | inhibition at 10 µM (RAW264.7 [1]): 50%

CCCn1c(-c2c[nH]c3ncccc23)nc2ccc(N3CCN(C)CC3)nc21.Cl
Activity (Mus musculus [6]): 50% | Activity (Mus musculus [7]): 50%

CCCn1c(-c2cn(C)c3ccccc23)nc2ccc(N3CCN(C)CC3)nc21
inhibition at 10 µM (RAW264.7 [1]): 50%

Cc1ccc(-c2nc3ccc(N4CCN(C)CC4)nc3[nH]2)s1
inhibition at 10 µM (RAW264.7 [1]): 50%

CCCn1c(-c2c[nH]c3ncccc23)nc2ccc(N3CCN(C)CC3)nc21 [listing 2 of 2 here]
inhibition (RAW264.7 [2]): Dose-dependent effect | inhibition (RAW264.7 [5]): Dose-dependent effect

CCCn1c(-c2ccc(OCCCN(C)C)cc2)nc2ccc(N3CCN(C)CC3)nc21
IC50 (RAW264.7 [2]): 3.28 µM | inhibition (RAW264.7 [2]): Dose-dependent effect | Activity [3]: Non-toxic | inhibition at 10 µM (RAW264.7 [4]): > 50% | IC50 (RAW264.7 [5]): 12.4 µM | inhibition (RAW264.7 [5]): Dose-dependent effect | inhibition at 10 µM (RAW264.7 [1]): 50%

CCCn1c(-c2ccccc2OC)nc2ccc(N3CCN(C)CC3)nc21
inhibition at 10 µM (RAW264.7 [1]): 50%

CCCn1c(-c2ccccc2F)nc2ccc(N3CCN(C)CC3)nc21
inhibition at 10 µM (RAW264.7 [1]): 50%

CCCn1c(-c2c[nH]c3ccc(Br)cc23)nc2ccc(N3CCN(C)CC3)nc21
IC50 (RAW264.7 [2]): 1.21 µM | inhibition (RAW264.7 [2]): Dose-dependent effect | Activity [3]: Toxic | inhibition at 10 µM (RAW264.7 [4]): > 50% | IC50 (RAW264.7 [5]): 1.99 µM | inhibition (RAW264.7 [5]): Dose-dependent effect | inhibition at 10 µM (RAW264.7 [1]): 50%

CCCn1c(-c2ccc(C)s2)nc2ccc(N3CCN(C)CC3)nc21
IC50 (RAW264.7 [2]): 2.81 µM | inhibition (RAW264.7 [2]): Dose-dependent effect | inhibition at 10 µM (RAW264.7 [4]): > 50% | IC50 (RAW264.7 [5]): 7.25 µM | inhibition (RAW264.7 [5]): Dose-dependent effect | inhibition at 10 µM (RAW264.7 [1]): 50%

CCCn1c(-c2c[nH]c3ccccc23)nc2ccc(N3CCN(C)CC3)nc21
IC50 (RAW264.7 [2]): 4.3 µM | inhibition (RAW264.7 [2]): Dose-dependent effect | inhibition at 10 µM (RAW264.7 [4]): 81.4% | IC50 (RAW264.7 [5]): 14.2 µM | inhibition (RAW264.7 [5]): Dose-dependent effect | inhibition at 10 µM (RAW264.7 [1]): 64.8%

CCCn1c(-c2ccc(C)s2)nc2ccc(N3CCOCC3)nc21
inhibition at 10 µM (RAW264.7 [1]): 50%

CCCn1c(-c2ccccc2Br)nc2ccc(N3CCN(C)CC3)nc21
inhibition at 10 µM (RAW264.7 [1]): 50%

CCCn1c(-c2cn(C)c3ccccc23)nc2ccc(N3CCOCC3)nc21
inhibition at 10 µM (RAW264.7 [1]): 50%

CN1CCN(c2ccc3nc(-c4c[nH]c5ccccc45)[nH]c3n2)CC1
inhibition at 10 µM (RAW264.7 [1]): 50%
